Source: ChEMBL document CHEMBL1136923, “Highly potent, orally available anti-inflammatory broad-spectrum chemokine inhibitors” (J Med Chem, 2009)

Experiments:
[1] = biological target: C-C chemokine receptor type 5 (Homo sapiens) (UniProt P51681); assay: Antagonist activity at CCR5 in human THP1 cells assessed as inhibition of CCL5-induced chemotaxis at 100 nM after 2 hrs by microtiter format trans-well migration assay; format: functional, cell-based; settings: THP-1
In short: (§1)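 Microtiter trans-well migration assay in Gey's balanced salt solution with 1 mg/mL endotoxin-free BSA, no fetal calf serum. Migration ran 2 h at 37 °C. Compounds dissolved in DMSO and added to both top and bottom compartments, final DMSO 1%.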

[2] = Cmax in Sprague-Dawley rat at 3 mg/kg, po administered as single dose; format: ADME, organism-based; parameters: dose 3 mg/kg, route oral; settings: in vivo
In short: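 Male Sprague-Dawley rats, three per compound, receive a single oral dose by gavage in 1% carboxymethylcellulose in 0.9% saline, with food and water ad libitum. Plasma is sampled from 5 to 480 min and drug is quantified by positive-mode LC/MS/MS after acetonitrile/formic acid extraction. The lower limit of quantitation is about 2 ng/mL. Exposure is AUC(0→t) by the linear/log trapezoidal rule, and F is oral fractional bioavailability.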

THP-1 [3] = assay: Endogenous chemoattractant activity at human THP1 cells assessed as cell migration at 1000 uM after 2 hrs by microtiter format trans-well migration assay; format: functional
[4] = biological target: C-C chemokine receptor type 5 (Homo sapiens) (UniProt P51681); assay: Antagonist activity at CCR5 in human THP1 cells assessed as inhibition of CCL5-induced chemotaxis at 1000 nM after 2 hrs by microtiter format trans-well migration assay; format: functional, cell-based; settings: THP-1; in short: as §1
[5] = Antagonist activity at Interleukin-8 receptor in human PMNC assessed as inhibition of CXCL8-induced chemotaxis at 100 nM after 2 hrs by microtiter format trans-well migration assay; format: functional; in short: as §1
[6] = biological target: T1, C-C chemokine receptor type 1 (Homo sapiens) (UniProt P32246); assay: Antagonist activity at CCR1 in human THP1 cells assessed as inhibition of CCL3-induced chemotaxis at 1 nM after 2 hrs by microtiter format trans-well migration assay; format: functional, cell-based; settings: THP-1; in short: as §1
T1 sequence (whole entry): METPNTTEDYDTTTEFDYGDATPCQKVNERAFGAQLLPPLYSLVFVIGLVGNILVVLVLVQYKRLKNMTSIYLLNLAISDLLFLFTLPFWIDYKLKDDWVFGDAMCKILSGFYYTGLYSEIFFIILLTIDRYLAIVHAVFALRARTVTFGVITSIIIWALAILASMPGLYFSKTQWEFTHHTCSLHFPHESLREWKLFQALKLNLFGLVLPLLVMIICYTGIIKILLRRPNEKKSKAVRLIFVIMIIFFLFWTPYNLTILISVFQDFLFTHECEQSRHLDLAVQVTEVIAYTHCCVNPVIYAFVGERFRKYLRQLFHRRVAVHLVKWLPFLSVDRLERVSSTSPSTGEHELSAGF

[7] = Volume of distribution at steady state in Sprague-Dawley rat at 1 mg/kg, iv administered as single dose; format: ADME, organism-based; parameters: dose 1 mg/kg, route intravenous; settings: in vivo, read-out: Vdss
In short: (§2)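 Male Sprague-Dawley rats, three per compound, receive a single intravenous dose in 5% DMSO in 0.9% saline. Food and water are given ad libitum. Plasma is taken at 5, 15, 30, 60, 120, 180, 240 and 480 min. Drug is measured by LC/MS/MS after extraction with 0.1% formic acid in acetonitrile. The curve is back-extrapolated to time zero assuming an initial volume of 0.26 L/kg.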

[8] = biological target: C-C chemokine receptor type 2 (Homo sapiens) (UniProt P41597); assay: Antagonist activity at CCR2 in human THP1 cells assessed as inhibition of CCL2-induced chemotaxis at 0.01 nM after 2 hrs by microtiter format trans-well migration assay; format: functional, cell-based; settings: THP-1; in short: as §1
Sequence of C-C chemokine receptor type 2 (Homo sapiens) (P41597 whole entry, looked up): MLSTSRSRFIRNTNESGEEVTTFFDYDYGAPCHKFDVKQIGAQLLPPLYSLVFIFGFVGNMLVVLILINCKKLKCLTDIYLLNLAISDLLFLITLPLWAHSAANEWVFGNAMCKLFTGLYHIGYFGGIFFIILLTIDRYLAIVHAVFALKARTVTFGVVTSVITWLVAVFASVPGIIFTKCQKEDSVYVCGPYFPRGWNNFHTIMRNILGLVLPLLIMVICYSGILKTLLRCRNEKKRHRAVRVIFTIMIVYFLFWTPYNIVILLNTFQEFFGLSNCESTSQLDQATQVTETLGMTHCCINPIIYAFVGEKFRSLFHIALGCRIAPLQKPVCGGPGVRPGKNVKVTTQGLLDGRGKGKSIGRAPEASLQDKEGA

[9] = Half life in Sprague-Dawley rat at 1 mg/kg, iv administered as single dose; format: ADME, organism-based; parameters: dose 1 mg/kg, route intravenous; settings: in vivo; in short: as §2
[10] = biological target: C-C chemokine receptor type 2 (Homo sapiens) (UniProt P41597); assay: Antagonist activity at CCR2 in human THP1 cells assessed as inhibition of CCL2-induced chemotaxis at 0.1 nM after 2 hrs by microtiter format trans-well migration assay; format: functional, cell-based; settings: THP-1; in short: as §1
[11] = biological target: T1, C-C chemokine receptor type 1 (Homo sapiens); assay: Antagonist activity at CCR1 in human THP1 cells assessed as inhibition of CCL3-induced chemotaxis at 0.01 nM after 2 hrs by microtiter format trans-well migration assay; format: functional, cell-based; settings: THP-1; in short: as §1
[12] = biological target: T2, C5a anaphylatoxin chemotactic receptor 1 (Homo sapiens) (UniProt P21730); assay: Antagonist activity at C5a receptor in human PMNC assessed as inhibition of C5a-induced chemotaxis at 0.1 nM after 2 hrs by microtiter format trans-well migration assay; format: functional; in short: as §1
T2 sequence (whole entry): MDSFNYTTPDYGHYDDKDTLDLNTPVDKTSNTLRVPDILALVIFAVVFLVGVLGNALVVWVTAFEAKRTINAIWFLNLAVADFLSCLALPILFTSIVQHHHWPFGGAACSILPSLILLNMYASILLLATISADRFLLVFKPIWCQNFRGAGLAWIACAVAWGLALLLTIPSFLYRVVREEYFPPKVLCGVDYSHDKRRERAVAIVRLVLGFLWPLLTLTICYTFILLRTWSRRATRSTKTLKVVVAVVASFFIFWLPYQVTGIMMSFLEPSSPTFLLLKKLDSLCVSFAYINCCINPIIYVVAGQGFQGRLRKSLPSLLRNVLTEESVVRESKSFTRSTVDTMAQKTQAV

Mus musculus [13] = assay: Antiinflammatory activity in mouse assessed as inhibition of LPS-induced TNFalpha upregulation at 0.025 ug, sc measured 2 hrs after LPS challenge; format: functional
In short: (§3)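 Murine sublethal endotoxemia: LPS given intraperitoneally, with serum TNF-α measured 2 h after the LPS injection as the end point. Compound was given subcutaneously or orally. Vehicle was 0.6% DMSO and 1% carboxymethylcellulose (final concentrations) in sterile water. Effect is reported as % relative to control.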

Mus musculus [14] = assay: Antiinflammatory activity in mouse assessed as inhibition of LPS-induced TNFalpha upregulation at 0.075 ug, sc measured 2 hrs after LPS challenge; format: functional; in short: as §3
[15] = biological target: C-C chemokine receptor type 2 (Homo sapiens) (UniProt P41597); assay: Antagonist activity at CCR2 in human THP1 cells assessed as inhibition of CCL2-induced chemotaxis at 10 nM after 2 hrs by microtiter format trans-well migration assay; format: functional, cell-based; settings: THP-1; in short: as §1
THP-1 [16] = assay: Endogenous chemoattractant activity at human THP1 cells assessed as cell migration at 10 uM after 2 hrs by microtiter format trans-well migration assay; format: functional
THP-1 [17] = assay: Endogenous chemoattractant activity at human THP1 cells assessed as cell migration at 1 nM after 2 hrs by microtiter format trans-well migration assay; format: functional
[18] = biological target: C-C chemokine receptor type 2 (Homo sapiens) (UniProt P41597); assay: Antagonist activity at CCR2 in human THP1 cells assessed as inhibition of CCL2-induced chemotaxis at 1000 nM after 2 hrs by microtiter format trans-well migration assay; format: functional, cell-based; settings: THP-1; in short: as §1
Mus musculus [19] = assay: Antiinflammatory activity in mouse assessed as inhibition of LPS-induced TNFalpha upregulation at 0.0075 ug, sc measured 2 hrs after LPS challenge; format: functional; in short: as §3
[20] = biological target: C-X-C chemokine receptor type 4 (Homo sapiens) (UniProt P61073); assay: Antagonist activity at CXCR4 in human THP1 cells assessed as inhibition of CXCL12-induced chemotaxis at 10 nM after 2 hrs by microtiter format trans-well migration assay; format: functional, cell-based; settings: THP-1; in short: as §1
Sequence of C-X-C chemokine receptor type 4 (Homo sapiens) (P61073 whole entry): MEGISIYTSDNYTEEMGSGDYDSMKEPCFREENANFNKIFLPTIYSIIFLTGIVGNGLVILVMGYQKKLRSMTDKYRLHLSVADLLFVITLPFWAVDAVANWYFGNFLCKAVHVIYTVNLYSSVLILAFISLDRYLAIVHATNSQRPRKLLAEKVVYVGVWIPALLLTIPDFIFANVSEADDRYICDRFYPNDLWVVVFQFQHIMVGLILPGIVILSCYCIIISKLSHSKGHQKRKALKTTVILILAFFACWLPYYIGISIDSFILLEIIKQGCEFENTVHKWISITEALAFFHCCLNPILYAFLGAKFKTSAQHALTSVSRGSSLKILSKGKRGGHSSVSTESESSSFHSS

[21] = Antagonist activity at Interleukin-8 receptor in human PMNC assessed as inhibition of CXCL8-induced chemotaxis at 0.01 nM after 2 hrs by microtiter format trans-well migration assay; format: functional; in short: as §1
[22] = biological target: T1, C-C chemokine receptor type 1 (Homo sapiens); assay: Antagonist activity at CCR1 in human THP1 cells assessed as inhibition of CCL3-induced chemotaxis at 1000 nM after 2 hrs by microtiter format trans-well migration assay; format: functional, cell-based; settings: THP-1; in short: as §1

Sequence of C-C chemokine receptor type 5 (Homo sapiens) (P51681 whole entry, looked up): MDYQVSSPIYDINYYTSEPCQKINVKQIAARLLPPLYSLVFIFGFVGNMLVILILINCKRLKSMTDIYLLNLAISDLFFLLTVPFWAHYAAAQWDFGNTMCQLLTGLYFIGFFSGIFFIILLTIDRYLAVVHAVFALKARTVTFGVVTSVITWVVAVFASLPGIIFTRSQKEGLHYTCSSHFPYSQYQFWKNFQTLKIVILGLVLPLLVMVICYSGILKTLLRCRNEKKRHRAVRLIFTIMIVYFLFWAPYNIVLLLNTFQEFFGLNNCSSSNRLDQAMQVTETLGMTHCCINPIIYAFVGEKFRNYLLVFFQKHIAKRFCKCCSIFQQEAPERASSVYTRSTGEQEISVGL

inhibition [1]: 92.5%
Cmax [2]: 0.06 µg/mL
inhibition [4]: 100%
inhibition [6]: 92.5%
Vd [7]: 2 L/kg
inhibition [8]: 12%
half-life [9]: 46 min
inhibition [10]: 53.5%
inhibition [11]: 21%
inhibition [15]: 96%
inhibition [18]: 97%
inhibition [20]: 107%
inhibition [22]: 99.5%
Structure (SMILES): CCCCCCCCCCC(C)(C)C(=O)N[C@H]1CCCCNC1=O
Activity (THP-1 [3]): 1602%
inhibition at 0.1 µM [5]: 128%
inhibition [12]: 26.5%
inhibition (INH) (Mus musculus [13]): 67%
inhibition (INH) (Mus musculus [14]): 65%
Activity (THP-1 [16]): 2540%
Activity (THP-1 [17]): 4335%
inhibition (INH) (Mus musculus [19]): 54%
inhibition at 10 pM [21]: -12%
